Assay results from ChEMBL document CHEMBL1932987, “Straightforward palladium-mediated synthesis and biological evaluation of benzo[j]phenanthridine-7,12-diones as anti-tuberculosis agents” (Eur J Med Chem, 2012).
In brackets after ≈: the same amount, converted by molar mass.

System: Mycobacterium tuberculosis
Assay: Antimycobacterial activity against multi-drug resistant Mycobacterium tuberculosis LAM-1 after 1 to 6 days by BACTEC 460-TB assay
Format: functional
Procedure, shortened: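 Drug-resistant clinical LAM-1 isolate of M.tb. (resistant to isoniazid, rifampicin, rifabutin, prothionamid) tested in the BACTEC 460-TB radiometric system. Growth index read over time and compared with an untreated control and with a 100-fold diluted inoculum to derive MIC99. Isoniazid run in parallel to confirm resistance.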

Structure (SMILES): Cc1ccc2c3c(cnc2c1)C(=O)c1ccccc1C3=O
- MIC99: 0.71 µM (≈ 0.194 µg/mL)
